Results taken from ChEMBL document CHEMBL1128466, “Synthesis and antimalarial activities of several fluorinated artemisinin derivatives” (1995).

Columns and labels:
Type in all cases: functional
Plasmodium falciparum [1] = assay: Relative activity against Plasmodium falciparum D6 compared to arteether as IC50 ratio
Plasmodium falciparum [2] = assay: Relative activity against Plasmodium falciparum W2 compared to arteether as IC50 ratio
Plasmodium falciparum [3] = assay: Relative activity against Plasmodium falciparum D6 compared to artemisinin as IC50 ratio
Plasmodium falciparum [4] = assay: Relative activity against Plasmodium falciparum W-2 compared to of IC50 value of artemisinin as IC50 ratio
Plasmodium falciparum [5] = assay: Relative activity against Plasmodium falciparum FCR3 compared to artemisinin as IC50 ratio
How it was run: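 In vitro screen of P. falciparum strain FCR3 cultures by a modified Desjardins method. The value is the ratio of artemisinin activity to that of each fluorinated derivative.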

CCO[C@H]1O[C@@H]2O[C@@]3(C)CC[C@H]4C(C)=C(F)C[C@@H]([C@H]1C)[C@@]24OO3
Ratio (Plasmodium falciparum [1]): 0.2
Ratio (Plasmodium falciparum [2]): 0.3
Ratio (Plasmodium falciparum [3]): 0.6
Ratio (Plasmodium falciparum [4]): 0.5

C[C@@H]1CC[C@H]2[C@](C)(O)[C@@H](OCC(F)(F)F)O[C@@H]3O[C@@]4(C)CC[C@@H]1[C@]32OO4
Ratio (Plasmodium falciparum [3]): 1.8
Ratio (Plasmodium falciparum [4]): 1.5

CCO[C@H]1O[C@@H]2O[C@@]3(C)CC[C@H]4[C@H](C)C(F)(F)C[C@@H]([C@H]1C)C24OO3 (single isomer, unassigned)
Ratio (Plasmodium falciparum [1]): 0.5
Ratio (Plasmodium falciparum [2]): 0.8
Ratio (Plasmodium falciparum [3]): 1.4
Ratio (Plasmodium falciparum [4]): 1.2

C[C@@H]1CC[C@H]2[C@@](C)(O)[C@@H](OCc3ccc(F)cc3)O[C@@H]3O[C@@]4(C)CC[C@@H]1[C@]32OO4
Ratio (Plasmodium falciparum [5]): 0.1

CCO[C@H]1O[C@@H]2O[C@@]3(C)CC[C@H]4[C@H](C=O)CC[C@@H]([C@H]1C)[C@@]24OO3
Ratio (Plasmodium falciparum [1]): 0.1
Ratio (Plasmodium falciparum [2]): 0.8
Ratio (Plasmodium falciparum [3]): 1.2
Ratio (Plasmodium falciparum [4]): 1.4

C[C@@H]1CC[C@H]2[C@@](C)(O)[C@@H](OCc3ccccc3F)O[C@@H]3O[C@@]4(C)CC[C@@H]1[C@]32OO4
Ratio (Plasmodium falciparum [5]): 0.11

C[C@@H]1CC[C@H]2[C@@](C)(O)[C@@H](OCc3c(F)c(F)c(F)c(F)c3F)O[C@@H]3O[C@@]4(C)CC[C@@H]1[C@]32OO4
Ratio (Plasmodium falciparum [5]): 0.1

CCO[C@H]1O[C@@H]2O[C@@]3(C)CC[C@H]4[C@H](C)CC[C@@H]([C@@]1(C)O)[C@@]24OO3
Ratio (Plasmodium falciparum [3]): 0.08
Ratio (Plasmodium falciparum [4]): 0.06

CCO[C@H]1O[C@@H]2O[C@@]3(C)CC[C@H]4[C@H](C)CC[C@@H]([C@]1(C)O)[C@@]24OO3
Ratio (Plasmodium falciparum [3]): 0.45
Ratio (Plasmodium falciparum [4]): 0.3

C[C@H]1[C@@H](CC(F)F)O[C@@H]2O[C@@]3(C)CC[C@H]4[C@H](C)CC[C@@H]1[C@@]24OO3
Ratio (Plasmodium falciparum [1]): 1.3
Ratio (Plasmodium falciparum [2]): 0.73
Ratio (Plasmodium falciparum [3]): 3.8
Ratio (Plasmodium falciparum [4]): 1.1

CCO[C@H]1O[C@@H]2O[C@@]3(C)CC[C@H]4[C@H](C)C(=O)C[C@@H]([C@H]1C)[C@@]24OO3
Ratio (Plasmodium falciparum [1]): 0.05
Ratio (Plasmodium falciparum [2]): 0.6
Ratio (Plasmodium falciparum [3]): 0.5
Ratio (Plasmodium falciparum [4]): 1.2

C[C@@H]1CC[C@H]2[C@@](C)(O)[C@@H](OCC(F)(F)F)O[C@@H]3O[C@@]4(C)CC[C@@H]1[C@]32OO4
Ratio (Plasmodium falciparum [3]): 0.15
Ratio (Plasmodium falciparum [4]): 0.14

C[C@H]1[C@@H](CC(C)(F)F)O[C@@H]2O[C@@]3(C)CC[C@H]4[C@H](C)CC[C@@H]1[C@@]24OO3
Ratio (Plasmodium falciparum [1]): 0.4
Ratio (Plasmodium falciparum [2]): 0.3
Ratio (Plasmodium falciparum [3]): 1.2
Ratio (Plasmodium falciparum [4]): 0.5

C[C@@H]1CC[C@H]2[C@@](C)(O)[C@@H](OCc3cccc(F)c3)O[C@@H]3O[C@@]4(C)CC[C@@H]1[C@]32OO4
Ratio (Plasmodium falciparum [5]): 0.11

CCO[C@H]1O[C@@H]2O[C@@]3(C)CC[C@H]4[C@H](C(F)F)CC[C@@H]([C@H]1C)[C@@]24OO3
Ratio (Plasmodium falciparum [1]): 0.3
Ratio (Plasmodium falciparum [2]): 1.5
Ratio (Plasmodium falciparum [3]): 1
Ratio (Plasmodium falciparum [4]): 2

C[C@H]1[C@@H](OCc2ccc(F)cc2)O[C@@H]2O[C@@]3(C)CC[C@H]4[C@H](C)CC[C@@H]1[C@@]24OO3
Ratio (Plasmodium falciparum [5]): 0.04
